Results as given in ChEMBL document CHEMBL3286180, “Efficacious inhaled PDE4 inhibitors with low emetic potential and long duration of action for the treatment of COPD” (J Med Chem, 2014).
Converted amounts (≈) assume the structure as drawn. The source made the active and inactive calls. The calls are words filed in the database; no cut-off is given here.

What was measured:
[1] = molecular target: 3',5'-cyclic-AMP phosphodiesterase 4B (Homo sapiens, UniProt Q07343); assay: Inhibition of human recombinant PDE4B using [3H]cAMP by packard topcount scintillation counting analysis
Sequence of 3',5'-cyclic-AMP phosphodiesterase 4B (Q07343 whole entry): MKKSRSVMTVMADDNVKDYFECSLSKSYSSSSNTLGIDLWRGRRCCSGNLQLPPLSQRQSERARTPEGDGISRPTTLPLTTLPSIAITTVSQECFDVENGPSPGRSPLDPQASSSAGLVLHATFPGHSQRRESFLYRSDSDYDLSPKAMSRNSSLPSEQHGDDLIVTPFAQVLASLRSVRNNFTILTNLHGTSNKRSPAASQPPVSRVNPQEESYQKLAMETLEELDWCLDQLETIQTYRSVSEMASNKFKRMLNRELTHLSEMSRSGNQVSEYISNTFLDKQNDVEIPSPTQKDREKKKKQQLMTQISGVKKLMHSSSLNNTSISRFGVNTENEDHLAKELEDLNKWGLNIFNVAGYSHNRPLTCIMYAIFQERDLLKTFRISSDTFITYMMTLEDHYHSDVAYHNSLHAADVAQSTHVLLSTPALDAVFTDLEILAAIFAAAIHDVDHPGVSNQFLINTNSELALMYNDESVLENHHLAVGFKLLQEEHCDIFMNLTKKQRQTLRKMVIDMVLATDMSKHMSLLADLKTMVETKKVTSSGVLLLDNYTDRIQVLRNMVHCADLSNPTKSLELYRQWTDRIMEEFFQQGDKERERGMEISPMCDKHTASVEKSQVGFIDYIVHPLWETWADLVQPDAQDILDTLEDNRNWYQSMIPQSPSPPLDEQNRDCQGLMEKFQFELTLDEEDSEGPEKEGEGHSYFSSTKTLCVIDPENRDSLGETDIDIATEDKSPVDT

[2] = Fraction unbound in human plasma; assay type: ADME, cell-free
[3] = Aqueous solubility of the compound at pH 7.4; assay type: physicochemical; details: aqueous medium
[4] = Lipophilicity, log D of the compound; assay type: physicochemical; details: octanol/water
[5] = test system: Rattus norvegicus; assay: Antiinflammatory activity in Sprague-Dawley rat assessed as inhibition of LPS-induced bronchoalveolar lavage neutrophils at 0.03 to 3 mg/ml, inhalation administered as nebulized suspension; assay type: functional, organism-based
In short: (§1)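 Rats were given the compound as an aqueous nebulized aerosol by nose-only inhalation 30 min before LPS challenge. Dose is expressed as mg/mL nebulizer concentration. Lung neutrophilia was the readout, and terminal lung concentration (nM) was measured. Groups held 8−10 animals per treatment.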

[6] = test system: Rattus norvegicus; assay: Antiinflammatory activity in Sprague-Dawley rat assessed as inhibition of LPS-induced bronchoalveolar lavage neutrophils at 145 to 5238 particles/cm'3, inhalation administered as dry powder; assay type: functional, organism-based
[7] = test system: Rattus norvegicus; assay: Antiinflammatory activity in Sprague-Dawley rat assessed as inhibition of LPS-induced bronchoalveolar lavage neutrophils at lung exposure 1000 to 6000 particles/cm'3, inhalation administered as dry powder; assay type: functional, organism-based
[8] = test system: PBMC; assay: Antiinflammatory activity in human PBMC assessed as inhibition of LPS-induced TNFalpha production after 20 hrs by fluorescence linked immunosorbant assay; assay type: functional, cell-based
[9] = Fraction unbound in rat plasma; assay type: ADME, cell-free
[10] = Intrinsic clearance in human liver microsomes; assay type: ADME; details: read-out: CLH
[11] = Intrinsic clearance in rat hepatocytes measured per 10^6 cells; assay type: ADME, cell-based, Hepatocyte; details: read-out: CLH
[12] = Clearance in rat at 1 mg/kg, iv; assay type: ADME, organism-based; set-up: dose 1 mg/kg, route intravenous; details: in vivo
In short: (§2)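 Rat pharmacokinetics were run at 1 mg/kg, given iv or by intratracheal instillation, with 2−3 animals per study.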

[13] = Volume of distribution at steady state in rat at 1 mg/kg, iv; assay type: ADME, organism-based; set-up: dose 1 mg/kg, route intravenous; details: in vivo, read-out: Vdss
[14] = Half life in rat at 1 mg/kg, iv; assay type: ADME, organism-based; set-up: dose 1 mg/kg, route intravenous; details: in vivo; in short: as §2
[15] = test system: Rattus norvegicus; assay: Antiinflammatory activity in Sprague-Dawley rat assessed as inhibition of LPS-induced bronchoalveolar lavage neutrophils measured as LPS duration at 0.03 to 3 mg/ml, inhalation administered as nebulized suspension; assay type: functional, organism-based
In short: (§3)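 Duration protocol: rats received a nose-only inhalation of nebulized aqueous compound solution 12 h before LPS challenge. Dose is expressed as mg/mL nebulizer concentration. Readout was LPS-induced pulmonary neutrophilia, with terminal lung concentration (nM) measured. Groups held 8−10 animals per treatment.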

[16] = test system: Blood; assay: tissue or blood; details: Rattus norvegicus, 20 h, read-out: pIC50 (converted)
[17] = test system: Rattus norvegicus; assay: Antiinflammatory activity in Sprague-Dawley rat assessed as inhibition of LPS-induced bronchoalveolar lavage neutrophils at 0.03 mg/ml, inhalation administered as nebulized suspension; assay type: functional, organism-based; in short: as §1
[18] = molecular target: Cytochrome P450 3A4 (Homo sapiens, UniProt P08684); assay: Inhibition of CYP3A4 (unknown origin); assay type: ADME
Sequence of Cytochrome P450 3A4 (P08684 whole entry): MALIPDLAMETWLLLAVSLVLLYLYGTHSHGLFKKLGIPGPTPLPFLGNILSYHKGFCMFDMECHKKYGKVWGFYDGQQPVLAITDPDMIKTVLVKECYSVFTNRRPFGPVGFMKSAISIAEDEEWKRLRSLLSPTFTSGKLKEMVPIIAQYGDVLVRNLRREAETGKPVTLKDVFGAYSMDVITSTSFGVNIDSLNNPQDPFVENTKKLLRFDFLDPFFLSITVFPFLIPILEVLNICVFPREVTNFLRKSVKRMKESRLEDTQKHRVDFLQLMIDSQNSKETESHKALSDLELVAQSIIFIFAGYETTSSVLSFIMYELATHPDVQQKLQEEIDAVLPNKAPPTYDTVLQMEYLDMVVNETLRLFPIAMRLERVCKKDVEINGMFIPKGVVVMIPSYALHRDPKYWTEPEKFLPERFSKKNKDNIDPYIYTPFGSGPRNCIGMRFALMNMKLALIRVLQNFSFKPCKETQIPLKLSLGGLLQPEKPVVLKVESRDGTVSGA

[19] = molecular target: Cytochrome P450 2C9 (Homo sapiens, UniProt P11712); assay: Inhibition of CYP2C9 (unknown origin); assay type: ADME
Sequence of Cytochrome P450 2C9 (P11712 whole entry): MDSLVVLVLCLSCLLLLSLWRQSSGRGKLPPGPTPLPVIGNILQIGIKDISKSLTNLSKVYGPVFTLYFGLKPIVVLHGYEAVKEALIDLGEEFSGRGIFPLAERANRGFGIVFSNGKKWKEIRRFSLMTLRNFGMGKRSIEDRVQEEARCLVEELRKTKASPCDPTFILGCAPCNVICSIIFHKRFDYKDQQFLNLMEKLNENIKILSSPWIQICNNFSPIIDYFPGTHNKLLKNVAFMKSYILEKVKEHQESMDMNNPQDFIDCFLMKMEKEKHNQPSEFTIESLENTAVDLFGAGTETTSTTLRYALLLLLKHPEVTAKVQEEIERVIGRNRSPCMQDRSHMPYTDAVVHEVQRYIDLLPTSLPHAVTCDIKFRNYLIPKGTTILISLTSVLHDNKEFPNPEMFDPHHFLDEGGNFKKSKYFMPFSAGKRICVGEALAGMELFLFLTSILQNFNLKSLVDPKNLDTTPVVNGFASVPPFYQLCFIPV

[20] = test system: Rattus norvegicus; assay: Apparent volume of distribution in rat at 1 mg/kg, iv; assay type: ADME, organism-based; set-up: dose 1 mg/kg, route intravenous; details: in vivo; in short: as §2
[21] = molecular target: Cytochrome P450 2D6 (Homo sapiens, UniProt P10635); assay: Inhibition of CYP2D6 (unknown origin); assay type: ADME
Sequence of Cytochrome P450 2D6 (P10635 whole entry): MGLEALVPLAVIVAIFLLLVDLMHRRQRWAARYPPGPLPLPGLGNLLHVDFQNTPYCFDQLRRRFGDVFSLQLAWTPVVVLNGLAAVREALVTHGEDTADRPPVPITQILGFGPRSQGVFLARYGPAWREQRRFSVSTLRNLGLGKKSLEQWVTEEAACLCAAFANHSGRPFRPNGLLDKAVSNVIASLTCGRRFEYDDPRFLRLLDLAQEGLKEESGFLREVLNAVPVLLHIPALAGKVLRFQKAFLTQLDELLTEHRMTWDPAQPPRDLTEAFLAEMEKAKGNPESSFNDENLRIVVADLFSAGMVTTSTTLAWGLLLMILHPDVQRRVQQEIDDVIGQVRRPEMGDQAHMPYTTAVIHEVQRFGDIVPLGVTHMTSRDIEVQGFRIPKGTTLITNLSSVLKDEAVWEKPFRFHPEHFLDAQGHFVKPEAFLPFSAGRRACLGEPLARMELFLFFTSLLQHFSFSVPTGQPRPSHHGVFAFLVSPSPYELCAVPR

[22] = molecular target: T1, Cytochrome P450 1A2 (Homo sapiens, UniProt P05177); assay: Inhibition of CYP1A2 (unknown origin); assay type: ADME
T1 sequence (P05177 whole entry): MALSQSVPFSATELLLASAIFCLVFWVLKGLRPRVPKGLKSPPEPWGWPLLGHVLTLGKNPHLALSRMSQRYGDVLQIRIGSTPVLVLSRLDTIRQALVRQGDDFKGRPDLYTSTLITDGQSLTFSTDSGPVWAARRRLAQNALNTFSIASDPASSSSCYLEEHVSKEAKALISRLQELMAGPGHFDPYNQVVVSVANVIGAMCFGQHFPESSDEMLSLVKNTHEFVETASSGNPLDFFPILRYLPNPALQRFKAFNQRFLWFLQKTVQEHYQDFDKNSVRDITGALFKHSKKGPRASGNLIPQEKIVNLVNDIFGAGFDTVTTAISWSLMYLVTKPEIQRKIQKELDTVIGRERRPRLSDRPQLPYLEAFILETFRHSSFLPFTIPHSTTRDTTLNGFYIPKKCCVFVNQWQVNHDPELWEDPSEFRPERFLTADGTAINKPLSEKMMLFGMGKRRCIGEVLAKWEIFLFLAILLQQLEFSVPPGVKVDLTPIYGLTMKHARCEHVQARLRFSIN

[23] = molecular target: Cytochrome P450 2C19 (Homo sapiens, UniProt P33261); assay: Inhibition of CYP2C19 (unknown origin); assay type: ADME
Sequence of Cytochrome P450 2C19 (P33261 whole entry): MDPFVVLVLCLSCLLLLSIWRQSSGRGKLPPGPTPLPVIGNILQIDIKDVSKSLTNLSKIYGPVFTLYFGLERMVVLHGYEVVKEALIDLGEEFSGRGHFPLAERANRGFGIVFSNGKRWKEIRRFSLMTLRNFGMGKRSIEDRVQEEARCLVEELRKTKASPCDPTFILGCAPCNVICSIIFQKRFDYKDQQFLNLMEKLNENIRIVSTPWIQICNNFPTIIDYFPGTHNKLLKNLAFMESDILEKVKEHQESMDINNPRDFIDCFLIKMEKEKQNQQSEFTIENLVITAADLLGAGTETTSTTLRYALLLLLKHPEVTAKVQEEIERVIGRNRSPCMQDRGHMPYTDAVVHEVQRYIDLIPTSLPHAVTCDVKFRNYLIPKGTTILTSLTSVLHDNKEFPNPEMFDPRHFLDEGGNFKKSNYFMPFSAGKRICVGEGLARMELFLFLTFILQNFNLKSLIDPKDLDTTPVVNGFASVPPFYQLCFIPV

[24] = test system: Rattus norvegicus; assay: Antiinflammatory activity in nasally dosed Sprague-Dawley rat assessed as inhibition of LPS-induced bronchoalveolar lavage neutrophils measured as nebulizer concentration administered as […]; assay type: functional
In short: (§4)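 ED80 was derived from the nose-only nebulized-solution dose response in rats dosed 30 min before LPS challenge, with neutrophilia as the readout. ED80 is given as nebulizer concentration, as the matching terminal total lung concentration, and as lung deposited dose estimated from measured filter sample and terminal lung levels.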

[25] = test system: Rattus norvegicus; assay: Antiinflammatory activity in Sprague-Dawley rat assessed as inhibition of LPS-induced bronchoalveolar lavage neutrophils measured as LPS duration at 0.1 mg/ml, inhalation administered as nebulized suspension; assay type: functional, organism-based; in short: as §3
[26] = test system: Rattus norvegicus; assay: Antiinflammatory activity in nasally dosed Sprague-Dawley rat assessed as inhibition of LPS-induced bronchoalveolar lavage neutrophils measured as lung concentration administered as […]; assay type: functional; in short: as §4
[27] = test system: Rattus norvegicus; assay: Antiinflammatory activity in nasally dosed Sprague-Dawley rat assessed as inhibition of LPS-induced bronchoalveolar lavage neutrophils measured as lung deposited dose administered as […]; assay type: functional; in short: as §4

For `O=C(N[C@H]1CC[C@@H](NC(=O)c2nc3ccccc3[nH]c2=O)CC1)c1cc(F)cnc1Oc1cccc(-c2ccc(O)cc2CN2CCOCC2)c1`, which IC50 [1] is on record?
Its IC50 is 0.316 nM.

Which fraction unbound [2] does the source give for `Cc1cc(C(=O)N[C@H]2CC[C@@H](NC(=O)c3cc(F)cnc3Oc3cccc(-c4ccc(CN5C[C@@H](C)N[C@@H](C)C5)c(O)c4)c3)CC2)nn1C` here?
Its fraction unbound is 0.12.

And the solubility [3]?
Its solubility is 890 µM (≈ 596 µg/mL).

And the logD [4]?
The logD was 2.4.

Which inhibition [5] does the source give for `Cc1ccc(O)c(C(=O)N[C@H]2CC[C@@H](NC(=O)c3cc(F)cnc3Oc3ccc(F)c(F)c3)CC2)c1` [UK-500001] here?
The inhibition was “inactive”.

And the inhibition [6]?
The inhibition was “Active”.

What about the inhibition [7] of the same molecule?
Its inhibition is “Active”.

And the IC50 [1]?
The IC50 was 0.631 nM.

And the IC50 [8]?
The IC50 was 3.98 nM.

What about the fraction unbound [2] of the same molecule?
Its fraction unbound is 0.0017.

And the fraction unbound [9]?
Its fraction unbound is 0.017.

What about the solubility [3] of the same molecule?
Its solubility is less than 1 µM.

And the logD [4]?
The logD was 4.4.

And the microsomal CLint [10]?
The microsomal CLint was 116 µL/min/mg.

And the hepatocyte CLint [11]?
The hepatocyte CLint was 76 µL/min/1e6 cells.

What about the clearance [12] of the same molecule?
Its clearance is 97 mL/min/kg.

What about the Vd [13] of the same molecule?
The Vd was 22 L/kg.

And the half-life [14]?
Its half-life is 7.6 h.

And the inhibition [15]?
The inhibition was “inactive”.

And the IC50 [16]?
Its IC50 is 39.8 nM.

For `Cc1cc(C(=O)N[C@H]2CC[C@@H](NC(=O)c3cc(F)cnc3Oc3cccc(-c4cccc(CN5C[C@@H](C)N[C@@H](C)C5)c4)c3)CC2)nn1C`, which IC50 [8] is on record?
Its IC50 is 0.0794 nM.

And the fraction unbound [2]?
Its fraction unbound is 0.18.

What about the solubility [3] of the same molecule?
The solubility was greater than 1500 µM.

And the logD [4]?
The logD was 2.1.

Which IC50 [1] does the source give for `CN(C)Cc1cc(O)ccc1-c1cccc(Oc2ncc(F)cc2C(=O)N[C@H]2CC[C@@H](NC(=O)c3cccc4ocnc34)CC2)c1` here?
The IC50 was 0.316 nM.

Which inhibition [17] does the source give for `C[C@@H]1CN(Cc2ccc(-c3cccc(Oc4ncc(F)cc4C(=O)N[C@H]4CC[C@@H](NC(=O)c5cc6ccccn6n5)CC4)c3)cc2)C[C@H](C)N1` here?
The inhibition was “Active”.

And the IC50 [8]?
Its IC50 is 0.0794 nM.

What about the fraction unbound [2] of the same molecule?
Its fraction unbound is 0.045.

And the solubility [3]?
Its solubility is 580 µM (≈ 392 µg/mL).

And the logD [4]?
The logD was 2.7.

And the clearance [12]?
The clearance was 58 mL/min/kg.

And the Vd [13]?
Its Vd is 13 L/kg.

What about the half-life [14] of the same molecule?
Its half-life is 5.8 h.

And the IC50 [18]?
Its IC50 is 398 nM.

And the IC50 [19]?
Its IC50 is greater than 1000 nM.

And the Vz/F [20]?
Its Vz/F is 30 L/kg.

With `Cc1cc(C(=O)N[C@H]2CC[C@@H](NC(=O)c3cc(F)cnc3Oc3cccc(-c4cc(O)cc(CN5C[C@@H](C)N[C@@H](C)C5)c4)c3)CC2)nn1C` as the molecule, how does the IC50 [8] read?
Its IC50 is 0.398 nM.

And the fraction unbound [2]?
The fraction unbound was 0.35.

And the solubility [3]?
Its solubility is greater than 1500 µM.

What about the logD [4] of the same molecule?
The logD was 2.2.

With `Cc1cc(C(=O)N[C@H]2CC[C@@H](NC(=O)c3cc(F)cnc3Oc3cccc(-c4ccc(CCCN5C[C@@H](C)N[C@@H](C)C5)cc4)c3)CC2)nn1C` as the molecule, how does the inhibition [17] read?
Its inhibition is “Active”.

And the IC50 [1]?
Its IC50 is 0.02 nM.

And the IC50 [8]?
Its IC50 is 0.0631 nM.

And the fraction unbound [2]?
Its fraction unbound is 0.045.

And the solubility [3]?
Its solubility is 130 µM (≈ 88.6 µg/mL).

And the logD [4]?
Its logD is 2.6.

What about the clearance [12] of the same molecule?
The clearance was 68 mL/min/kg.

What about the Vd [13] of the same molecule?
The Vd was 21 L/kg.

And the half-life [14]?
The half-life was 7 h.

What about the IC50 [18] of the same molecule?
The IC50 was greater than 1000 nM.

What about the IC50 [19] of the same molecule?
Its IC50 is greater than 1000 nM.

And the IC50 [21]?
The IC50 was greater than 1000 nM.

And the IC50 [22]?
The IC50 was greater than 1000 nM.

What about the IC50 [23] of the same molecule?
The IC50 was greater than 1000 nM.

What about the Vz/F [20] of the same molecule?
Its Vz/F is 41 L/kg.

And the ED80 [24]?
The ED80 was 50 µg/mL (≈ 73.3 µM).

And the inhibition [25]?
Its inhibition is “Active”.

And the ED80 [26]?
Its ED80 is 60 nM.

And the ED80 [27]?
The ED80 was 0.6 µg/kg.

For `Cc1cc(C(=O)N[C@H]2CC[C@@H](NC(=O)c3cc(F)cnc3Oc3cccc(-c4ccc(CN5C[C@@H](C)N[C@@H](C)C5)cc4)c3)CC2)nn1C`, which IC50 [8] is on record?
The IC50 was 0.1 nM.

What about the fraction unbound [2] of the same molecule?
The fraction unbound was 0.11.

What about the solubility [3] of the same molecule?
Its solubility is 1300 µM (≈ 850 µg/mL).

And the logD [4]?
The logD was 2.4.

Which solubility [3] does the source give for `Cc1csc(C(=O)N[C@H]2CC[C@@H](NC(=O)c3cc(F)cnc3Oc3cccc(-c4ccc(CN5C[C@@H](C)N[C@@H](C)C5)cc4CN4CCOCC4)c3)CC2)n1.O=C(O)C(F)(F)F` here?
The solubility was greater than 1400 µM.

For `Cc1nc(C(=O)N[C@H]2CC[C@@H](NC(=O)c3cc(F)cnc3Oc3cccc(-c4ccc(CN5C[C@@H](C)N[C@@H](C)C5)cc4)c3)CC2)cs1`, which pIC50 [1] is on record?
Its pIC50 is 10.2.
